Source: ChEMBL document CHEMBL1138440, “Phosphorous acid analogs of novel P2-P4 macrocycles as inhibitors of HCV-NS3 protease” (Bioorg Med Chem Lett, 2009)

Experiments:
[1] = system: Hepatitis C virus; test: Antiviral activity against HCV infected in human HuH7 cells by subgenomic replication assay in presence of 50% normal human serum; type: functional, organism-based, Hepacivirus hominis, Huh-7
Method in brief: (§1)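 HCV replicon replication assay in Huh-7 cells; EC50 is the concentration giving 50% inhibition of replication. Run with 10% fetal calf serum (low serum) or 50% normal human serum (to gauge protein binding). Mean of at least three independent experiments.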

[2] = system: Hepatitis C virus; test: Antiviral activity against HCV infected in human HuH7 cells by subgenomic replication assay in presence of 10% fetal calf serum; type: functional, organism-based, Hepacivirus hominis; settings: Huh-7; method in brief: as §1
[3] = system: Hepatitis C virus; test: Inhibition of HCV genotype 1b NS3/4A protease; set-up: species or system Hepatitis C virus subtype 1b
Method in brief: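 Full-length HCV NS3/4A protease; inhibition reported as Ki. Mean of at least three independent experiments.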

Structure (SMILES): C=CC1CC1(NC(=O)[C@@H]1C[C@@H]2CN1C(=O)[C@H](C(C)(C)C)NC(=O)OCC(C)(C)CCCCc1cccc3c1CN(C3)C(=O)O2)P(=O)(OCC)OCC (single isomer, unassigned)
- EC50 ([1]; Hepatitis C virus, Huh-7): 15 µM
- EC50 [2]: 20 µM

Structure (SMILES): C=CC1CC1(NC(=O)[C@@H]1C[C@@H]2CN1C(=O)[C@H](C(C)(C)C)NC(=O)OCC(C)(C)CCCCc1cccc3c1CN(C3)C(=O)O2)P(=O)(O)O (mixture of isomers)
- Ki [3]: 0.016 µM

Structure (SMILES): C=CC1CC1(NC(=O)[C@@H]1C[C@@H]2CN1C(=O)[C@H](C(C)(C)C)NC(=O)OCC(C)(C)CCCCc1cccc3c1CN(C3)C(=O)O2)P(=O)(O)OCC (mixture of isomers)
- Ki [3]: 0.07 µM
- EC50 ([1]; Hepatitis C virus, Huh-7): 2.4 µM
- EC50 [2]: 0.66 µM

Structure (SMILES): C=CC1CC1(NC(=O)[C@@H]1C[C@@H]2CN1C(=O)[C@H](C(C)(C)C)NC(=O)OCC(C)(C)CCCCc1cccc3c1CN(C3)C(=O)O2)P(=O)(OCC)OCC (stereo in doubt)
- Ki [3]: 2.9 µM
- EC50 ([1]; huh-7): 20 µM

Structure (SMILES): C=C[C@H]1C[C@]1(NC(=O)[C@@H]1C[C@@H]2CN1C(=O)[C@H](C(C)(C)C)NC(=O)OCC(C)(C)CCCCc1cccc3c1CN(C3)C(=O)O2)C(=O)O
- Ki [3]: 2.8 µM

Structure (SMILES): C=CC1CC1(NC(=O)[C@@H]1C[C@@H]2CN1C(=O)[C@H](C(C)(C)C)NC(=O)OCC(C)(C)CCCCc1cccc3c1CN(C3)C(=O)O2)P(C)(=O)O (mixture of isomers)
- Ki [3]: 0.002 µM
- EC50 ([1]; Hepatitis C virus, Huh-7): 0.25 µM
- EC50 [2]: 0.5 µM
